pEC50: −log10 of the molar value. A value given as a limit tells only on which side of the number the result lay.

As a reminder, the pEC50 is the negative decadic logarithm of the EC50, by convention in mol/L. Read a high pEC50 as a low EC50.

The subject of test [1] is CCRF-CEM. Nature of the test: Dose that inhibited 50% cell growth of human T-lymphoid CEM cells compared with untreated control. The test is classed as functional. In outline: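 CEM cells in log-phase growth were exposed to serial drug dilutions and kept for three generations, then counted by Coulter counter. ID50 is the dose giving 50% growth inhibition versus untreated control.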

The nature of test [2]: Effective concentration to show 50% of activity was measured on herpes simplex virus-2 333 strain cell culture. In kind it is functional, Human alphaherpesvirus 2. In outline: (§1)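 Plaque reduction assay in Vero cells kept in RPMI 1640 with 10% FBS. HSV-1 was KOS strain and HSV-2 was strain 333. EC50 is based on the reduction in plaques.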
Test [3] can be described thus: Effective concentration to show 50% of activity was measured on herpes simplex virus-1 KOS strain cell culture. In kind it is functional, Human alphaherpesvirus 1. The method in brief: as §1
Test [4] relates to Human alphaherpesvirus 3. Briefly: Effective concentration to show 50% of activity was measured on varicella zoster virus(VZV) cell culture. In kind it is functional, organism-based.
The subject of test [5] is CCRF-CEM. Nature of the test: The mitochondrial toxicity was measured on human T-lymphoid CEM cells. In kind it is functional. The method in brief: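 Human T-lymphoid CEM cells were incubated with drug at various concentrations, with medium and drug renewed on days 4 and 6, and harvested on day 8. DNA was extracted in TE (25 mM Tris pH 8.0, 1 mM EDTA), treated with RNase A and proteinase K, slot-blotted and probed with an mtDNA-specific probe.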

Another test concerns Human gammaherpesvirus 4. Nature of the test: Effective concentration to show 50% of activity was measured on Epstein Barr virus(EBV) cell culture. The test is classed as functional, organism-based. The method in brief:
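EBV-producing H-1 cells were kept in RPMI 1640 with 10% FBS. Inhibition of viral growth was read as reduced viral DNA synthesis and expressed as EC50.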

Test [6] is described as follows: The effective concentration to show 50% of activity was measured on herpes simplex virus-1 with strain KOS cell culture. In kind it is functional, cell-based, Human alphaherpesvirus 1. In outline:
as §1

Test [7] deals with Human alphaherpesvirus 3. Nature of the test: The effective concentration to show 50% of activity was measured on varicella zoster virus(VZV) cell culture. In kind it is functional, organism-based. The method in brief: (§2)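 VZV Ellen strain was used. Antiviral effect was scored as inhibition of viral DNA synthesis and expressed as EC50.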
The subject of test [8] is Human alphaherpesvirus 3. Nature of the test: The effective concentration to show 50% of activity was measured on varicella zoster virus(Ellen) cell culture. In kind it is functional, organism-based. In outline:
as §2

With `O=c1[nH]c(=O)n(C2CS[C@@H](CO)O2)cc1/C=C/Br` (stereo partly drawn), the ID50 in the test on CCRF-CEM [1] is greater than 100 µM. Further, the pEC50 in test [2] and in test [3] was less than 4.30 throughout.

Turning to `O=c1[nH]c(=O)n([C@H]2O[C@@H](CO)[C@H](O)[C@H]2O)cc1/C=C/Br` (stereo in doubt), the values for the negative logarithm of the EC50 (pEC50) with Human alphaherpesvirus 3 [4] and in the test on Human gammaherpesvirus 4 were 9.00 and 4.33, respectively. In the test with CCRF-CEM [5], the ID50 is greater than 200 µM.

As for `O=c1[nH]c(=O)n([C@H]2CO[C@H](CO)O2)cc1/C=C/Br`, the ID50 in the test on CCRF-CEM [1] is greater than 100 µM; with CCRF-CEM [5], greater than 25 µM. Further, the pEC50 in test [2] is less than 4.30; with Human alphaherpesvirus 3 [4] (Human alphaherpesvirus 3), less than 4.52; with Human gammaherpesvirus 4 (human gammaherpesvirus 4), less than 4.30; in test [3] it was less than 4.30.

Regarding `O=c1[nH]c(=O)n([C@@H]2CO[C@H](CO)O2)cc1/C=C/Br`, the ID50 is greater than 100 µM in the test with CCRF-CEM [1] and greater than 200 µM in the test on CCRF-CEM [5]. Moreover, the pEC50 was less than 4.30 in [2], 7.15 with Human alphaherpesvirus 3 [4] (Human alphaherpesvirus 3), 6.23 in the test with Human gammaherpesvirus 4 (human gammaherpesvirus 4) and 4.44 in [3].

Take `Nc1nc(O)c2ncn(CCC(CO)CO)c2n1` [PENCICLOVIR]: the pEC50 is 4.74 in test [6] and 6.85 in the test on Human alphaherpesvirus 3 [7]. For the same compound, the ID50 in the test on CCRF-CEM [1] was greater than 100 µM; with CCRF-CEM [5], greater than 200 µM.

Compound `O=c1[nH]c(=O)n([C@H]2O[C@@H](CO)[C@H](O)[C@@H]2F)cc1/C=C/Br` yielded an ID50 with CCRF-CEM [1] greater than 100 µM. The negative-log EC50 (pEC50) (in test [2]; with Human alphaherpesvirus 3 [4] (Human alphaherpesvirus 3); in test [3]) was less than 4.30 each time.

Turning to `O=c1[nH]c(=O)n([C@@H]2CO[C@H](CO)O2)cc1/C=C/I`, the ID50 was greater than 100 µM in the test with CCRF-CEM [1] and greater than 200 µM in the test with CCRF-CEM [5]. Also, the negative-log EC50 (pEC50) in [2] was less than 4.30; with Human alphaherpesvirus 3 [4] (Human alphaherpesvirus 3) it was 7.46; in the test with Human gammaherpesvirus 4 (human gammaherpesvirus 4) it was 5.41; in [3], 4.48.

In the case of `O=c1[nH]c(=O)n([C@@H]2CO[C@@H](CO)O2)cc1/C=C/Br`, the ID50 in the test on CCRF-CEM [1] is greater than 100 µM. Besides, the negative logarithm of the EC50 (pEC50) in test [2] is less than 4.30; with Human alphaherpesvirus 3 [4] (Human alphaherpesvirus 3), less than 4.52; with Human gammaherpesvirus 4 (human gammaherpesvirus 4), less than 4.30; in test [3] it was less than 4.30.

As for `Nc1nc2c(ncn2COCCO)c(=O)[nH]1` [ACYCLOVIR], the ID50 was greater than 100 µM in the test with CCRF-CEM [1] and greater than 200 µM in the test on CCRF-CEM [5]. Moreover, the pEC50 is 4.71 in the test on Human gammaherpesvirus 4 (human gammaherpesvirus 4) and 4.87 in test [3].

Consider `O=c1[nH]c(=O)n(C2CO[C@@H](CO)O2)cc1/C=C/Br` (stereo partly drawn), for which, in the test on CCRF-CEM [1], the ID50 was greater than 100 µM. Moreover, the negative logarithm of the EC50 (pEC50) in [2] was less than 4.30; in the test on Human alphaherpesvirus 3 [4] (Human alphaherpesvirus 3), 4.59; in the test on Human gammaherpesvirus 4 (human gammaherpesvirus 4) it was less than 4.30; in test [3], less than 4.30.

With `O=c1[nH]c(=O)n([C@H]2C[C@H](O)[C@@H](CO)O2)cc1/C=C/Br` [BRIVUDINE], the ID50 in the test on CCRF-CEM [1] and in the test with CCRF-CEM [5] was greater than 100 µM in each case. Besides, the negative-log EC50 (pEC50) in [2] was less than 4.30; with Human alphaherpesvirus 3 [4] (Human alphaherpesvirus 3), 7.30; in the test on Human gammaherpesvirus 4 (human gammaherpesvirus 4), less than 4.30; in the test with Human alphaherpesvirus 3 [8] it was less than 4.30; in test [3], less than 4.30.

As for `O=c1[nH]c(=O)n([C@@H]2CO[C@H](CO)O2)cc1/C=C/Cl`, the results for the ID50 with CCRF-CEM [1] and in the test on CCRF-CEM [5] were greater than 100 µM and greater than 200 µM, respectively. The negative-log EC50 (pEC50) was less than 4.30 in [2], 6.82 in the test with Human alphaherpesvirus 3 [4] (Human alphaherpesvirus 3), 6.31 in the test with Human gammaherpesvirus 4 (human gammaherpesvirus 4) and 4.74 in test [3].

On to `O=c1[nH]c(=O)n([C@H]2O[C@@H](CO)[C@H](O)[C@H]2O)cc1/C=C/Br` (stereo in doubt; 4), for which, in the test on CCRF-CEM [1], the ID50 was greater than 100 µM. Further, the pEC50 (in [2]; in the test with Human alphaherpesvirus 3 [4]; with Human gammaherpesvirus 4 (human gammaherpesvirus 4); in [3]) was less than 4.30 each time.

Consider `O=c1[nH]c(=O)n([C@H]2CO[C@H](CO)O2)cc1/C=C/Cl`, for which the results for the ID50 in the test on CCRF-CEM [1] and in the test on CCRF-CEM [5] were greater than 100 µM and greater than 25 µM, respectively. Further, the pEC50 in test [2] is less than 4.30; in the test with Human alphaherpesvirus 3 [4] (Human alphaherpesvirus 3) it was less than 4.52; with Human gammaherpesvirus 4 (human gammaherpesvirus 4), less than 4.30; in test [3] it was less than 4.30.

Turning to `O=c1[nH]c(=O)n([C@H]2CO[C@H](CO)O2)cc1/C=C/I`, the ID50 in the test with CCRF-CEM [1] was greater than 100 µM; with CCRF-CEM [5], greater than 25 µM. Moreover, the pEC50 in [2] is less than 4.30; in the test with Human alphaherpesvirus 3 [4] (Human alphaherpesvirus 3), less than 4.52; in the test with Human gammaherpesvirus 4 (human gammaherpesvirus 4) it was less than 4.30; in test [3] it was less than 4.30.

In turn, `O=c1[nH]c(=O)n([C@H]2O[C@@H](CO)[C@H](O)[C@H]2F)cc1/C=C/Br` gave an ID50 with CCRF-CEM [1] greater than 100 µM. Moreover, the pEC50 (in [2]; in the test on Human alphaherpesvirus 3 [4] (Human alphaherpesvirus 3); in test [3]) was less than 4.30 in each case.

For the compound `O=c1[nH]c(=O)n([C@@H]2CO[C@H](CO)O2)cc1Br`, the figures for the ID50 with CCRF-CEM [1] and in the test with CCRF-CEM [5] were greater than 100 µM and greater than 200 µM, respectively. For the same compound, the negative-log EC50 (pEC50) is less than 4.52 with Human alphaherpesvirus 3 [4] (Human alphaherpesvirus 3) and 6.72 in the test with Human gammaherpesvirus 4 (human gammaherpesvirus 4).

Take `O=c1[nH]c(=O)n([C@@H]2CO[C@H](CO)O2)cc1I`: the ID50 in the test on CCRF-CEM [1] was greater than 100 µM; in the test on CCRF-CEM [5], greater than 200 µM. Besides, the pEC50 is 7.48 with Human gammaherpesvirus 4 (human gammaherpesvirus 4) and 4.77 with Human alphaherpesvirus 3 [7].
